Results from different studies.
Each line is one published result; the experiments were not run side by side.
Matrix: plasma

Cc1cc2sc(N)nc2c2cccnc12
CL/F (female BALB/c mouse; intraperitoneal, 30 mg/kg, single dose): 11 mL/min/kg

Cc1cc([C@@H](C)Nc2ccccc2C(=O)O)c2nc(N3CCC(F)(F)CC3)c(C#N)c(=O)n2c1
clearance (male beagle dog; intravenous, 2 mg/kg): 64 mL/min/kg

CCN1CCN(Cc2ccc(NC(=O)c3ccc(C)c(NC(=O)c4cncc(-c5cccs5)c4)c3)cc2C(F)(F)F)CC1
CL/F (mouse; intraperitoneal, 20 mg/kg, single dose): 151 mL/min/kg

O=C1CC[C@H](N2Cc3cc(N4CCN(CC5CCN(c6ccc([C@@H]7c8ccc(O)cc8CC[C@@H]7c7ccccc7)cc6)CC5)CC4)ccc3C2=O)C(=O)N1
Tmax (female Sprague-Dawley rat; oral, 20 mg/kg, fed): 320 min

COc1cc2c3c(n(CCCNCCO)c(=O)c2cc1OC)-c1nc2c(cc1C3=O)OCO2
clearance (male CD-1 mouse; intravenous, 1 mg/kg): 107 mL/min/kg

O=C1CCC(N2Cc3cc(NC(=O)c4cccc(F)c4)ccc3C2=O)C(=O)N1 (stereo not drawn)
clearance (female CD-1 mouse; intravenous, 3 mg/kg): 24 mL/min/kg

N[C@@H](CC(=O)O)Cn1nnc(-c2ccc(Oc3ncc(Cl)cc3F)cc2)n1
Cmax (male beagle dog; oral, 0.5 mg/kg): 5.7 ng/mL

CC(=O)CC(=O)C1CC(C)C(=O)C1=O (stereo not drawn)
Tmax (male Sprague-Dawley rat; oral, 100 mg/kg): 4.8 min

Cc1c(C(=O)O)ccc2c3n(nc12)[C@@H]1[C@H](C3)N(CC2CC2)[C@@]2(C(=O)Nc3cc(Cl)ccc32)[C@H]1c1cccc(Cl)c1F
Cmax (male dog; oral, 2 mg/kg): 3.5 µM

CC1=NN(/C(=N/c2nnc(C)s2)Nc2ccc(C)c(C)c2)C(c2cc(F)c(F)c(F)c2)S1 (stereo not drawn)
clearance (male CD-1 mouse; intravenous, 1 mg/kg): 121 mL/min/kg

CC(=Nc1ccc(N=Cc2cnccn2)cc1)N(C)C
Tmax (male Sprague-Dawley rat; oral, 200 mg/kg): 4.98 min

O=C(C=Cc1ccccc1)Nc1cc(-c2ccnc(N3CCC(O)CC3)c2)ccn1
Tmax (female Sprague-Dawley rat; intravenous, 5 mg/kg): 4.98 min

CCNCCCn1c2c(c3cc(OC)c(OC)cc3c1=O)C(=O)c1cc3c(nc1-2)OCO3
clearance (male CD-1 mouse; intravenous, 1 mg/kg): 107 mL/min/kg

O=C1CCC(N2Cc3cc(Nc4noc5cc(F)ccc45)ccc3C2=O)C(=O)N1 (stereo not drawn)
clearance (female CD-1 mouse; intravenous, 3 mg/kg): 55 mL/min/kg

N#C[C@@]12C[C@@H]1[C@@H](n1cnc3c(N[C@@H](C4CCC4)C4CC4)nc(I)nc31)[C@H](O)[C@@H]2O
Tmax (male Wistar rat; oral, 10 mg/kg): 120 min
